Active and inactive are the calls of the source. No cut-off for these calls is given here.
What was measured:
Human alphaherpesvirus 3 [1] = experiment: Antiviral activity against thymidine kinase-positive Varicella Zoster virus Oka infected in human HEL cells assessed as inhibition of viral plaque formation at 250 uM; format: functional, cell-based; conditions: strain Oka vaccine
Coxsackievirus B4 [2] = experiment: Antiviral activity against Coxsackievirus B4 infected in human HeLa cells assessed as inhibition of viral plaque formation at 250 uM; format: functional, organism-based
Summary of the method: (§1)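 Confluent host cell monolayers were inoculated with 100 CCID50 of virus in the presence of test compound at serial dilutions (250, 50, 10, … μM). Viral cytopathicity was scored once it reached completion in untreated virus-infected controls.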

Human alphaherpesvirus 2 = experiment: Antiviral activity against Herpes simplex virus 2 G infected in human HEL cells assessed as inhibition of viral plaque formation at 250 uM; format: functional, organism-based; conditions: strain G
CCRF-CEM = experiment: Cytotoxicity against human CEM cells 3 days by coulter counting; format: functional; conditions: 72 h
Summary of the method: (§2)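 Cells were suspended at 300,000–500,000 cells/mL and added 1:1 to compound dilutions. Incubation was at 37 °C, 2 days for L1210 and 3 days for CEM, HeLa and HEL. Cells were counted with a Coulter counter. CC50 is the concentration inhibiting cell proliferation by 50%.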

Vaccinia virus = experiment: Antiviral activity against Vaccinia virus infected in human HEL cells assessed as inhibition of viral plaque formation at 250 uM; format: functional, organism-based; conditions: Orthopoxvirus vaccinia; summary of the method: as §1
[3] = tested on: Vesicular stomatitis virus; experiment: Antiviral activity against Vesicular stomatitis virus infected in human Hela cells assessed as inhibition of viral plaque formation at 250 uM; format: functional, organism-based
[4] = tested on: Mammalian orthoreovirus 1; experiment: Antiviral activity against Reovirus-1 infected in african green monkey Vero cells assessed as inhibition of viral plaque formation at 250 uM; format: functional, organism-based; summary of the method: as §1
Sindbis virus = experiment: Antiviral activity against Sindbis virus infected in african green monkey Vero cells assessed as inhibition of viral plaque formation at 250 uM; format: functional, organism-based; summary of the method: as §1
[5] = tested on: Human immunodeficiency virus 2; experiment: Antiviral activity against Human immunodeficiency virus 2 infected in human CEM cells assessed as inhibition of virus-induced giant cell formation after 4 days by microscopic analysis; format: functional, organism-based; conditions: CCRF-CEM
Summary of the method: (§3)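 CEM cells at about 3 × 10⁵ cells/cm³ were infected with 100 CCID50/mL of HIV-1(IIIB) or HIV-2(ROD), then seeded into wells holding test compound dilutions. After 4 days at 37 °C, virus-induced giant cell formation was scored microscopically.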

Human respirovirus 3 = experiment: Antiviral activity against Parainfluenza-3 virus infected in african green monkey Vero cells assessed as inhibition of viral plaque formation at 250 uM; format: functional, organism-based; summary of the method: as §1
L1210 = experiment: Cytotoxicity against mouse L1210 cells 2 days by coulter counting; format: functional; conditions: L1210, 48 h; summary of the method: as §2
Human alphaherpesvirus 3 [6] = experiment: Antiviral activity against thymidine kinase-deficient Varicella Zoster virus 07/1 infected in human HEL cells assessed as inhibition of viral plaque formation at 250 uM; format: functional, organism-based
[7] = tested on: Human immunodeficiency virus 1; experiment: Antiviral activity against Human immunodeficiency virus 1 infected in human CEM cells assessed as inhibition of virus-induced giant cell formation after 4 days by microscopic analysis; format: functional, organism-based; conditions: CCRF-CEM; summary of the method: as §3
Coxsackievirus B4 [8] = experiment: Antiviral activity against Coxsackievirus B4 infected in african green monkey Vero cells assessed as inhibition of viral plaque formation at 250 uM; format: functional, organism-based; summary of the method: as §1
Felid alphaherpesvirus 1 = experiment: Antiviral activity against Felid herpesvirus 1 infected in CrFK cells assessed as inhibition of viral plaque formation at 250 uM; format: functional, organism-based; summary of the method: as §1
Human betaherpesvirus 5 [9] = experiment: Antiviral activity against Human cytomegalovirus AD169 infected in human HEL cells assessed as inhibition of viral plaque formation at 250 uM; format: functional, organism-based
Punta Toro virus = experiment: Antiviral activity against Punta Toro virus infected in african green monkey Vero cells assessed as inhibition of viral plaque formation at 250 uM; format: functional, organism-based
[10] = tested on: Respiratory syncytial virus; experiment: Antiviral activity against Respiratory syncytial virus infected in human HeLa cells assessed as inhibition of viral plaque formation at 250 uM; format: functional, organism-based; summary of the method: as §1
HeLa = experiment: Cytotoxicity against human HeLa cells 3 days by coulter counting; format: functional; conditions: 72 h; summary of the method: as §2
Human alphaherpesvirus 1 [11] = experiment: Antiviral activity against thymidine kinase-deficient acv-resistant Herpes simplex virus 1 KOS infected in human HEL cells assessed as inhibition of viral plaque formation at 250 uM; format: functional, organism-based
HEL = experiment: Cytotoxicity against human HEL cells 3 days by coulter counting; format: functional; conditions: 72 h; summary of the method: as §2
Human alphaherpesvirus 1 [12] = experiment: Antiviral activity against Herpes simplex virus 1 KOS infected in human HEL cells assessed as inhibition of viral plaque formation at 250 uM; format: functional, organism-based; summary of the method: as §1
[13] = tested on: Vesicular stomatitis virus; experiment: Antiviral activity against Vesicular stomatitis virus infected in human HEL cells assessed as inhibition of viral plaque formation at 250 uM; format: functional, organism-based; summary of the method: as §1
Human betaherpesvirus 5 [14] = experiment: Antiviral activity against Human cytomegalovirus Davis infected in human HEL cells assessed as inhibition of viral plaque formation at 250 uM; format: functional, organism-based
Feline coronavirus = experiment: Antiviral activity against Feline coronavirus infected in CrFK cells assessed as inhibition of viral plaque formation at 250 uM; format: functional, organism-based; summary of the method: as §1

CCOP(=O)(OCC)[C@@H]1C[C@@H](n2cc(Cn3cnc4c(N)ncnc43)nn2)ON1C (racemic)
Activity (Human alphaherpesvirus 3 [1]): inactive
Activity (Coxsackievirus B4 [2]): inactive
Activity (Human alphaherpesvirus 2): inactive
CC50 (CCRF-CEM): > 250 µM
Activity (Vaccinia virus): inactive
Activity [3]: inactive
Activity [4]: inactive
Activity (Sindbis virus): inactive
Activity [5]: inactive
Activity (Human respirovirus 3): inactive
CC50 (L1210): 140 µM
Activity (Human alphaherpesvirus 3 [6]): inactive
Activity [7]: inactive
Activity (Coxsackievirus B4 [8]): inactive
Activity (Felid alphaherpesvirus 1): inactive
Activity (Human betaherpesvirus 5 [9]): inactive
Activity (Punta Toro virus): inactive
Activity [10]: inactive
CC50 (HeLa): > 250 µM
Activity (Human alphaherpesvirus 1 [11]): inactive
CC50 (HEL): > 100 µM
Activity (Human alphaherpesvirus 1 [12]): inactive
Activity [13]: inactive
Activity (Human betaherpesvirus 5 [14]): inactive
Activity (Feline coronavirus): inactive

CCOP(=O)(OCC)[C@@H]1C[C@H](n2cc(Cn3ccc(=O)[nH]c3=O)nn2)ON1C (racemic)
Activity (Human alphaherpesvirus 3 [1]): inactive
Activity (Coxsackievirus B4 [2]): inactive
Activity (Human alphaherpesvirus 2): inactive
CC50 (CCRF-CEM): > 250 µM
Activity (Vaccinia virus): inactive
Activity [3]: inactive
Activity [4]: inactive
Activity (Sindbis virus): inactive
Activity [5]: inactive
Activity (Human respirovirus 3): inactive
CC50 (L1210): 235 µM
Activity (Human alphaherpesvirus 3 [6]): inactive
Activity [7]: inactive
Activity (Coxsackievirus B4 [8]): inactive
Activity (Felid alphaherpesvirus 1): inactive
Activity (Human betaherpesvirus 5 [9]): inactive
Activity (Punta Toro virus): inactive
Activity [10]: inactive
CC50 (HeLa): > 250 µM
Activity (Human alphaherpesvirus 1 [11]): inactive
CC50 (HEL): > 100 µM
Activity (Human alphaherpesvirus 1 [12]): inactive
Activity [13]: inactive
Activity (Human betaherpesvirus 5 [14]): inactive
Activity (Feline coronavirus): inactive

CCOP(=O)(OCC)[C@@H]1C[C@H](n2cc(Cn3cc(C)c(=O)[nH]c3=O)nn2)ON1C (racemic)
Activity (Human alphaherpesvirus 3 [1]): inactive
Activity (Coxsackievirus B4 [2]): inactive
Activity (Human alphaherpesvirus 2): inactive
CC50 (CCRF-CEM): > 250 µM
Activity (Vaccinia virus): inactive
Activity [3]: inactive
Activity [4]: inactive
Activity (Sindbis virus): inactive
Activity [5]: inactive
Activity (Human respirovirus 3): inactive
CC50 (L1210): 280 µM
Activity (Human alphaherpesvirus 3 [6]): inactive
Activity [7]: inactive
Activity (Coxsackievirus B4 [8]): inactive
Activity (Felid alphaherpesvirus 1): inactive
Activity (Human betaherpesvirus 5 [9]): inactive
Activity (Punta Toro virus): inactive
Activity [10]: inactive
CC50 (HeLa): > 250 µM
Activity (Human alphaherpesvirus 1 [11]): inactive
CC50 (HEL): > 100 µM
Activity (Human alphaherpesvirus 1 [12]): inactive
Activity [13]: inactive
Activity (Human betaherpesvirus 5 [14]): inactive
Activity (Feline coronavirus): inactive

CCOP(=O)(OCC)[C@@H]1C[C@@H](n2cc(Cn3ccc(=O)[nH]c3=O)nn2)ON1C (relative stereo)
Activity (Human alphaherpesvirus 3 [1]): inactive
Activity (Coxsackievirus B4 [2]): inactive
Activity (Human alphaherpesvirus 2): inactive
CC50 (CCRF-CEM): > 250 µM
Activity (Vaccinia virus): inactive
Activity [3]: inactive
Activity [4]: inactive
Activity (Sindbis virus): inactive
Activity [5]: inactive
Activity (Human respirovirus 3): inactive
CC50 (L1210): > 250 µM
Activity (Human alphaherpesvirus 3 [6]): inactive
Activity [7]: inactive
Activity (Coxsackievirus B4 [8]): inactive
Activity (Felid alphaherpesvirus 1): inactive
Activity (Human betaherpesvirus 5 [9]): inactive
Activity (Punta Toro virus): inactive
Activity [10]: inactive
CC50 (HeLa): ≥ 250 µM
Activity (Human alphaherpesvirus 1 [11]): inactive
CC50 (HEL): > 100 µM
Activity (Human alphaherpesvirus 1 [12]): inactive
Activity [13]: inactive
Activity (Human betaherpesvirus 5 [14]): inactive
Activity (Feline coronavirus): inactive
